Among the data in ChEMBL document CHEMBL1153402, “Pyrido[2,3-e]-1,2,4-triazolo[4,3-a]pyrazin-1-one as a new scaffold to develop potent and selective human A3 adenosine receptor antagonists. Synthesis, pharmacological evaluation, and ligand-receptor modeling studies” (J Med Chem, 2009) are Ki, Activity and EC50 values, retold here.

Assay [1] deals with T1, Adenosine receptor A3 (Homo sapiens, UniProt P0DMS8).
T1 sequence (P0DMS8 whole entry): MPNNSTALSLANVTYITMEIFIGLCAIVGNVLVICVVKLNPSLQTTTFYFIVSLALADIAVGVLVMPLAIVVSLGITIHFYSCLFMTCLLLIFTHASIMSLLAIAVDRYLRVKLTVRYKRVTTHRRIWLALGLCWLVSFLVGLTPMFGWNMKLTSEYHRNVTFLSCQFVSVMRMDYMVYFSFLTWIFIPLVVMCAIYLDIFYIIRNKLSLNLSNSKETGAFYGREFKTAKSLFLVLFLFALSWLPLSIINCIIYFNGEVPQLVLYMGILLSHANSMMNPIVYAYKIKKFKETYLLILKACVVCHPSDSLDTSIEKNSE
Nature of the assay: Displacement of [125I]AB-MECA from human cloned adenosine A3 receptor expressed in CHO cells. Format: cell-based. (In general: Displacement assays read how much labelled ligand stays bound in the presence of the test substance.)

Another assay is filed under the species Bos taurus. Nature of the assay: Displacement of [3H]CGS 21680 from bovine striatal membrane adenosine A2A receptor at 20 uM. In short, it runs like this:
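IC50 from five concentrations in triplicate, nonlinear regression; Ki via Cheng–Prusoff from four assays. Single-point values as percent inhibition at 20 μM.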

Assay [2] has as its system Hippocampus. As to the kind of experiment: Neuroprotective effect against 30-mins oxygen-glucose deprivation triggered neuronal injury in Wistar rat hippocampus CA1 region assessed as delay in anoxic depolarization latency at 10 nM relative to control. Format: functional. In short, it runs like this:
(§1)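 Rat hippocampal slices; CA1 stratum radiatum stimulated (80 μs, 0.066 Hz) with fEPSP at 40–50% of maximum, amplitude expressed as percent of 5 min pre-OGD baseline. OGD: glucose-free aCSF gassed 95% N2/5% CO2 for 7 or 30 min, then reperfusion with oxygenated glucose aCSF. Compound 10 nM (DMSO stock diluted in aCSF) applied 15 min before, during and 5 min after OGD. Anoxic depolarization recorded as negative dc shift, latency from OGD onset; unpaired two-tailed t test.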

The next assay addresses Adenosine receptor A2a (Homo sapiens, UniProt P29274). As to the kind of experiment: Displacement of [3H]NECA from human cloned adenosine A2A receptor expressed in CHO cells at 10 uM. Format: cell-based. In short, it runs like this: (§2)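 CHO cell membranes stably expressing hA1 or hA2A; radioligands [3H]DPCPX (hA1, Kd 3 nM) and [3H]NECA (hA2A, Kd 30 nM). IC50 from five displacer concentrations in triplicate, nonlinear regression; Ki by Cheng–Prusoff; four separate assays. Single-point values as percent inhibition of specific binding at 10 μM.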

Assay [3] addresses T2, Adenosine receptor A1 (Bos taurus, UniProt P28190).
T2 sequence (P28190 whole entry): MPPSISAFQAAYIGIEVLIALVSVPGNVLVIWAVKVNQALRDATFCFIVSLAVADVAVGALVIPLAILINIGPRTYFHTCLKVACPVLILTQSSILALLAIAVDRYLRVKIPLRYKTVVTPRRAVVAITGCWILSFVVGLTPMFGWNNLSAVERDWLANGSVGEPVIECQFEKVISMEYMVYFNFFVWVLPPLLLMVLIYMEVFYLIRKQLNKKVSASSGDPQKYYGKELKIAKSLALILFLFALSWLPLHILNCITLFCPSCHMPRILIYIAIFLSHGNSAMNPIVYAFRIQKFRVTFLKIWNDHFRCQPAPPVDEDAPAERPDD
As to the kind of experiment: Displacement of [3H]DPCPX from bovine brain cortical membrane adenosine A1 receptor.

For assay [4], the target named is T3, Adenosine receptor A1 (Rattus norvegicus, UniProt P25099).
T3 sequence (P25099 whole entry): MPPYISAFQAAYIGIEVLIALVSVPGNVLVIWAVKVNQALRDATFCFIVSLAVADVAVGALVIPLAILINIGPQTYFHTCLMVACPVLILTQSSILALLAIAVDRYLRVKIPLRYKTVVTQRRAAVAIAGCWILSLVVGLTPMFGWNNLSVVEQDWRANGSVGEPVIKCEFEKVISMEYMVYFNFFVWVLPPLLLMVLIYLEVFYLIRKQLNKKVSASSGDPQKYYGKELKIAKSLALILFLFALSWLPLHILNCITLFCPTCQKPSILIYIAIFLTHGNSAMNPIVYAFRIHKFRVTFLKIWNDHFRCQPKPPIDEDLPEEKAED
As to the kind of experiment: Displacement of [3H]DPCPX from adenosine A1 receptor in Wistar rat brain membrane. Type of assay: cell membranes. In short, it runs like this: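 Nonspecific binding defined with 20 μM R-PIA. Filtration on GF/C filters. IC50 by nonlinear regression over five displacer concentrations in triplicate; Ki via Cheng–Prusoff.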

Assay [5] has as its target T1, Adenosine receptor A3. Nature of the assay: Antagonist activity at human adenosine A3 receptor expressed in CHO cells assessed as blockade of NECA-mediated inhibition of forskolin-stimulated cAMP accumulation. Format: functional, cell-based. In short, it runs like this: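 CHO cells stably expressing hA3, plated 48 h, preincubated 15 min at 37 °C with Ro 20-1724 (20 μM) and adenosine deaminase (1 U/mL). Compound (1 nM–10 μM; DMSO stock diluted in water) added 15 min before 100 nM NECA, with 1 μM forskolin stimulation. Lysis in 0.4 N HCl; cAMP by competitive protein binding with [3H]cAMP. EC50 by sigmoid nonlinear regression; three experiments.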
(In general: Cyclic AMP is a second messenger, typically raised through Gs and lowered through Gi signalling.)

In assay [6] the target is T4, Adenosine receptor A1 (Homo sapiens) (UniProt P30542).
T4 sequence (whole entry): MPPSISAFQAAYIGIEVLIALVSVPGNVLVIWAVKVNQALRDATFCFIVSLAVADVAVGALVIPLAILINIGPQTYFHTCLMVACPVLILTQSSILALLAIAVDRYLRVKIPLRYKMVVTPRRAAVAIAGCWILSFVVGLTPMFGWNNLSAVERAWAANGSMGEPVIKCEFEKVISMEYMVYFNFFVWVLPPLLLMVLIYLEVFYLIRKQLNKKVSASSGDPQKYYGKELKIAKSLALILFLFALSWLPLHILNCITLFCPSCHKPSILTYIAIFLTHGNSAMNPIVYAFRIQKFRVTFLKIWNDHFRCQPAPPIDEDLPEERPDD
Nature of the assay: Displacement of [3H]DPCPX from human cloned adenosine A1 receptor expressed in CHO cells at 10 uM. Format: cell-based. In short, it runs like this:
as §2

Assay [7] has as its system Hippocampus. As to the kind of experiment: Neuroprotective effect against 7-mins oxygen-glucose deprivation triggered neuronal injury in Wistar rat hippocampal CA1 region assessed as recovery of field excitatory post synaptic potential at 10 nM relative to control. Format: functional. In short, it runs like this: as §1
Assay [8] addresses Adenosine receptor A2a (Rattus norvegicus) (UniProt P30543). Nature of the assay: Displacement of [3H]CGS21680 adenosine A2A receptor in Wistar rat brain membrane at 10 uM. Type of assay: cell membranes.
For assay [9], the target named is T5, Adenosine receptor A3 (Rattus norvegicus) (UniProt P28647).
T5 sequence (whole entry): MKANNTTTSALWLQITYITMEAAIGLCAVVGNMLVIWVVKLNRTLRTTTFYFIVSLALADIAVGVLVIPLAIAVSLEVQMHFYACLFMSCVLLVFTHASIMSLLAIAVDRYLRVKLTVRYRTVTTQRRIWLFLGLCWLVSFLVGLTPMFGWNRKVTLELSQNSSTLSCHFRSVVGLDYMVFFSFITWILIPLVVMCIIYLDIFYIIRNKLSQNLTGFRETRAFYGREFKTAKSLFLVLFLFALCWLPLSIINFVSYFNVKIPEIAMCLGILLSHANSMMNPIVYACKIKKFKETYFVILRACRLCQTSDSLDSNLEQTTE
As to the kind of experiment: Displacement of [125I]AB-MECA from Wistar rat adenosine A3 receptor expressed in HEK293/EBNA cells by gamma-scintillation spectrometry at 1 uM. Type of assay: cell-based.

Sequence of Adenosine receptor A2a (Rattus norvegicus) (P30543 whole entry): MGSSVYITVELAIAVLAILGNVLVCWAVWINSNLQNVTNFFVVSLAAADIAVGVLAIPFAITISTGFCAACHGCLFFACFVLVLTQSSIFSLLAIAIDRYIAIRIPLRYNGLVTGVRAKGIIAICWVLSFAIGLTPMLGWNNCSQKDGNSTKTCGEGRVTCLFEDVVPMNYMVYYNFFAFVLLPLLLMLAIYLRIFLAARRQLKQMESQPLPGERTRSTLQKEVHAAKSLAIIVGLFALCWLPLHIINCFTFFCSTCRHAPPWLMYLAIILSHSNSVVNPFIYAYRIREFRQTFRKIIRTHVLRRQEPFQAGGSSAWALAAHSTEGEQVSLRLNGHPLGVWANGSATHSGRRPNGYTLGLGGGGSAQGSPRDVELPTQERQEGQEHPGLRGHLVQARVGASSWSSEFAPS
Sequence of Adenosine receptor A2a (P29274 whole entry): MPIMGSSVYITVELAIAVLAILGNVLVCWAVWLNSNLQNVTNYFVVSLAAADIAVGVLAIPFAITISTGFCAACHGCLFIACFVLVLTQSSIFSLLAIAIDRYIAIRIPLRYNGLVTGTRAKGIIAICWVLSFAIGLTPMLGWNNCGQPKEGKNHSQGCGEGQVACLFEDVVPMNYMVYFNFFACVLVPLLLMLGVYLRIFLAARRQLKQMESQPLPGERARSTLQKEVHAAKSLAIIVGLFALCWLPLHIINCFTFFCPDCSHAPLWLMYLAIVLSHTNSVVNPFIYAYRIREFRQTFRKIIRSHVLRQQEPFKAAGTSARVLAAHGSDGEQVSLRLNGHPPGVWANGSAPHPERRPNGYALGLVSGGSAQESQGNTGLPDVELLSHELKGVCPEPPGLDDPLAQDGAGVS

With `COc1ccc(-n2nc3c(NC(=O)c4ccccc4)nc4ncccc4n3c2=O)cc1`, the Ki (in general, the equilibrium dissociation constant of an inhibitor or competing ligand from its target) on Adenosine receptor A3 [1] came out at 4.54 nM; at Adenosine receptor A1 [3], 355 nM; on Adenosine receptor A1 [4], 587 nM. Besides, the Activity in the assay listed under Bos taurus was 7%; in the assay on Hippocampus [2] it was 8.9; on Adenosine receptor A2a, 27%; in assay [6], 38%; in the assay with Hippocampus [7] it was 77.6%; in assay [8], 34%. This compound also registered an Activity in assay [9] of 0%. For the same compound, on Adenosine receptor A3 [5], the EC50 (as a rule, the midpoint of the concentration-response curve) was 36.3 nM.
